# EBI2 antag: EBI2 (human) antagonism; EBI2 beta-arrestin recruitment, luminescence, 7a,25-OHC stimulated; inhibition, % at 5 µM; 360,000 tested, 0.81% active; AID 651636; in the data active = inhibition above about 38%;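 note: enzyme fragment complementation signal reports receptor beta-arrestin coupling in cells; 0% = agonist plus DMSO wells and 100% = wells without agonist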
# Myeloid diff 2: myeloid differentiation induction. ER-HoxA9 myeloid progenitors, lysozyme-GFP differentiation, flow cytometry. calls only at 10 µM. 360,000 tested, 1% active;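 active = normalized GFP-positive differentiation at or above the plate's own cutoff, the solvent-only control mean plus 3 SD; inconclusive = no clear call, values can overlap the other calls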;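 note: cells exposed to compound for four days before flow analysis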
# MC4R ag barr: agonists of human melanocortin 4 receptor (MC4R) beta-arrestin | P32245 | U2OS MC4R beta-arrestin complementation, luminescence; percent of melanotan II response, DMSO zero | activation, % at 8.9 µM | 360,000 tested, 0.98% active;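 active = activation above a per-plate cutoff, the mean activation of sample wells on that plate plus 3 SD, cut at about 8% in these data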
# Granule exo inh: lytic granule exocytosis inhibition; TALL-104 LAMP-1 surface exposure, flow cytometry; cells stimulated with thapsigargin and PMA; inhibition, % at 10 µM; 360,000 tested, 0.66% active;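 active = inhibition above about 55%, limit read from the data; inconclusive = no clear call, values can overlap the other calls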
# MC4R antagonist: human MC4R antagonism in cAMP assay. P32245. MC4R-expressing cells, MTII-stimulated cAMP, LANCE TR-FRET. inhibition, % at 6.5 µM. 360,000 tested, 0.48% active. AID 540295;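 active = inhibition above its plate's cutoff, the mean of tested wells on that plate plus 3 SD, cut at about 29% in these data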;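 note: 0% = Melanotan II alone and 100% = Melanotan II plus saturating MCL0020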
#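 Material: U2OS-MC4R stable cell line | Reagent: Melanotan II challenge after compound preincubation | Doses: One concentration, 6.5 µM nominal | Incubation: 30-min compound preincubation, 1-h Melanotan II challenge, 1-h detection, room temperature | Signal: TR-FRET cAMP assay | Replicates: One well per compound, no replicates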
# MC4R barr conf: human MC4R beta-arrestin agonism confirmation | shares compounds with MC4R ag barr | U2OS MC4R beta-arrestin recruitment, luminescence; scaled DMSO 0%, Melanotan II 100% | activation, % at 8.9 µM | 2,400 tested, 31% active | AID 602192;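 active = mean activation across replicates above the hit cutoff set in the earlier primary screen, cut at about 8% in these data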
# MOR DOR agonist: OPRM1-OPRD1 heterodimer agonism counter-screen | shares compounds with MC4R ag barr | U2OS PathHunter beta-arrestin, beta-gal luminescence; percent of deltorphin B response, DMSO zero | activation, % at 9.2 µM | 2,400 tested, 5.8% active;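 active = mean activation across replicates exceeds the hit threshold derived in the earlier primary screen, cut at about 18% in these data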;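 note: 100% = deltorphin B at 0.9 µM final and 0% = DMSO alone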
# Target sequence (P35372 whole entry, looked up): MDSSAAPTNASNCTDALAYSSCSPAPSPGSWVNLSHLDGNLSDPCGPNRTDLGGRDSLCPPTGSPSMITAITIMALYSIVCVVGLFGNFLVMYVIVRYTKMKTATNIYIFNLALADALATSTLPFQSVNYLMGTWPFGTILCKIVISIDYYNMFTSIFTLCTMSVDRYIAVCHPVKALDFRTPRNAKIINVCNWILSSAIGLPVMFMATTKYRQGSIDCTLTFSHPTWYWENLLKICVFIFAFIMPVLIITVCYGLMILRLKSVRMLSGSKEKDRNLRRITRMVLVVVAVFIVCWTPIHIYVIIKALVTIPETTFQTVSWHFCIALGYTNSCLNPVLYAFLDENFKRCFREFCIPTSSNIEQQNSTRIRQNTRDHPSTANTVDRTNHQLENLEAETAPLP
# Target sequence (P41143 whole entry, looked up): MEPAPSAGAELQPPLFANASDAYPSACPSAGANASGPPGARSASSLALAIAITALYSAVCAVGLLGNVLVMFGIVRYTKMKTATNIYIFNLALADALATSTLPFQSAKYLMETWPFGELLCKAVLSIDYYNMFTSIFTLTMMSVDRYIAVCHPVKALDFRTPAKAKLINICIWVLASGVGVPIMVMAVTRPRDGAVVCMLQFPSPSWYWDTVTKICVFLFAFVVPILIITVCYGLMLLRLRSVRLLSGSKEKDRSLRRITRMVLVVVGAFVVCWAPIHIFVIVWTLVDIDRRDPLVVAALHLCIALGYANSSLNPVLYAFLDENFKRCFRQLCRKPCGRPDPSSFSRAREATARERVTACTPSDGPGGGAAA
# An asterisk follows results filed as active; i = inactive; ? = inconclusive; · = no result given. Only some compounds are listed: those with a hit (about 3.7% of all), similar ones and a draw of the others.
SMILES,EBI2 antag,Myeloid diff 2,MC4R ag barr,Granule exo inh,MC4R antagonist,MC4R barr conf,MOR DOR agonist
CSc1nc2ccc(NC(=O)COc3ccccc3F)cc2s1,6,i,10*,-1,1,0,3
CNc1nc(N/N=C/c2cc3c(cc2[N+](=O)[O-])OCO3)nc(Nc2ccccc2)n1,-4,i,25*,-1,16,8,10
C#CCN1C(=O)S/C(=C\c2ccc(N3CCOCC3)cc2C)C1=O,4,i,11*,-2,6,-3,3
N#CCc1nn2c3c(cnc2c1C#N)C(=O)CCC3,1,i,2,0,9,·,·
CCCc1ccc(C(=O)Cn2nc(C(=O)O)c3ccccc3c2=O)cc1,5,i,10*,11,6,4,5
CN(C)CCCNC(=O)c1ccc(-c2nc(-c3ccc(Cl)cc3)cs2)cc1,22,i,16*,39,17,56*,6
CCN(CC)C(=O)CSc1nc2cc(S(=O)(=O)N3CCOCC3)ccc2n1CC,2,i,-1,0,14,·,·
CC(=O)Nc1cc(-c2cccnc2)cn2c(-c3cccc(C(F)(F)F)c3)cnc12,29,i,28*,-8,5,29*,2
COc1cc2c(-c3ccccc3)c(C)oc2cc1/C=N/NC(N)=S,12,i,16*,1,23,8.7*,10
CC/C(=N/Nc1ccccc1)c1cnnc(-c2ccccc2)n1,11,i,16*,-6,5,21*,2
Cc1ccc(-c2nc3ccccc3n2C(C(=O)NC(C)(C)C)C2CC2)cc1 (centres undefined),0,i,·,-6,·,·,·
C/C=C(/C)C(=O)OC1CC(C)(C)C[C@H]2C3=CC[C@@H]4[C@@]5(C)CCC(O[C@@H]6O[C@@H](C(=O)O)[C@@H](O)C(O[C@@H]7OC[C@H](O)[C@@H](O)[C@@H]7O[C@@H]7OC(CO)C(O)[C@@H](O)[C@@H]7O)C6O[C@@H]6OC(CO)C(O)C(O)C6O)[C@@](C)(CO)[C@@H]5CC[C@]4(C)[C@]3(C)CC(O)[C@@]12CO (some centres undefined),-15,i,9.9*,-1,27,8.6*,4
CC(=O)Nc1cc(-c2cccc(C(=O)NCCO)c2)cn2c(-c3ccc(F)c(Cl)c3)cnc12,6,i,7,-6,9,·,·
O=C(c1ccc(COc2ccc(Br)cc2)o1)N1N=C(C(F)F)CC1(O)C(F)F (centres undefined),-11,i,11*,-3,7,22*,14
CCOC(=O)/C=c1/s/c(=C/c2ccc3cc(OC)ccc3c2)c(=O)n1CC(=O)NCC1CCCO1 (centres undefined),-2,i,-2,-4,-3,·,·
CC(=O)Nc1cc(-c2ccoc2)cn2c(-c3ccccc3)cnc12,13,i,11*,4,12,15*,3
CN(C)S(=O)(=O)c1ccc(NC(=O)CN2C(=O)NC3(CCCC3)C2=O)cc1,9,·,2,8,2,·,·
Cc1ccccc1NC(=O)c1sc(Cl)nc1-c1ccccc1,-4,i,-2,0,23,·,·
Cc1ccc(C(=O)OCC(=O)NC2CCCCC2)o1,4,i,-3,-2,3,·,·
O=C(Nc1ccc(NC(=O)c2sc3ccccc3c2Cl)cc1Cl)c1ccco1,-7,i,36*,1,0,8.8*,3
COc1cc(OC)c(/C=N/NC(N)=S)cc1Br,0,i,-1,1,5,·,·
CN(Cc1ccccc1)C1CCN(Cc2ccccc2[N+](=O)[O-])CC1,-3,i,0,12,1,·,·
CCN1C(=O)C2(C(C#N)=C(N)Oc3n[nH]c(-c4ccc(Cl)cc4)c32)c2ccccc21 (centres undefined),1,i,-1,6,10,·,·
O=C1CCC([N+](=O)[O-])C(C2CC=CCC2)N1 (centres undefined),6,i,-1,-5,-5,·,·
Cc1ccc(C(=O)NCCNc2nc3cc(C)c(C)cc3cc2C)cc1,-4,i,15*,-5,-4,20*,4
SMILES,EBI2 antag,Myeloid diff 2,MC4R ag barr,Granule exo inh,MC4R antagonist,MC4R barr conf,MOR DOR agonist
Cc1ccc(C(=O)c2no[n+]([O-])c2C(=O)c2ccc(C)cc2)cc1,0,i,19*,68*,18,5,39*
COc1ccccc1NCC(=O)NNCC(=O)Nc1ccc(F)c(Cl)c1,10,i,2,0,11,·,·
CCCn1c(/N=C/c2c[nH]c3ccccc23)nc2ccccc21,1,i,11*,0,-4,1,5
O=C(NCc1ccccc1)C(c1ccccc1)N(C(=O)c1csnn1)C1CCCC1 (centres undefined),-6,i,-1,1,11,·,·
C[C@]12c3[nH]c4cc(-c5ccco5)ccc4c3CCN1C(=O)[C@@H](CC(=O)NCc1cccc(C(F)(F)F)c1)C[C@@H]2C(=O)N1CCOCC1,7,i,-1,24,15,·,·
Clc1cccc(Cl)c1CON/C=N/c1ncnc2sccc12,10,i,12*,-2,10,3,5
CC(=O)c1nnn(-c2ccc([N+](=O)[O-])cc2)c1C,0,i,-1,-1,7,·,·
COc1cccc(C(=O)Nc2ccc(NC(=O)c3ccco3)c(Cl)c2)c1,11,i,-1,-1,-5,·,·
COCc1ccc(C(=O)Nc2cccc(S(=O)(=O)N(C)c3ccccc3)c2)cc1,2,i,1,-8,5,·,·
Cc1cc(-n2nnc3ccccc32)nc2ccccc12,0,i,18*,-2,-3,-1,2
O=C(Cn1ncc(Cl)c(Cl)c1=O)c1ccc(Cl)cc1,13,?,-1,9,2,·,·
COc1ccccc1C(=O)OCCc1ccccc1,-8,i,-2,1,-3,·,·
Cc1nc(NC(=O)CSc2nc3cccnc3n2Cc2ccccc2)sc1C,14,i,26*,-1,-3,3,8
Cc1ccc2nc(NC(=O)CCNS(=O)(=O)c3ccc(Br)s3)sc2c1,-1,i,14*,-1,4,7,7
COc1ccc(-c2ccc(SCC(=O)c3ccccc3)nn2)cc1OC,2,i,-2,-2,-4,·,·
COc1ccc(OC)c(NC(=O)c2cc3c(Cl)nc4ccccc4c3s2)c1,8,i,28*,-1,5,6,19*
COc1ccc(NC(=O)c2cccc3c(Br)cccc23)cc1,3,i,12*,-13,5,-2,5
O=C(Cn1nnc(-c2ccccc2Cl)n1)N/N=C/c1ccc(-c2cccc(Cl)c2)o1,8,i,11*,-1,-11,8.9*,3

# Screens as filed in PubChem.
